In ChEMBL document CHEMBL1123459, “Synthesis and dopaminergic binding of 2-aryldopamine analogues: phenethylamines, 3-benzazepines, and 9-(aminomethyl)fluorenes” (J Med Chem, 1986):

Experiments:
D(1A) dopamine receptor [1] = biological target: T1, D(1A) dopamine receptor (Rattus norvegicus, UniProt P18901); test: Displacement of [3H]fenoldopam from Dopamine receptor D1 of rat striatum membranes; format: cell membranes, Membrane
[2] = biological target: D(2) dopamine receptor (Bos taurus) (UniProt P20288); test: Compound was tested for inhibition of [3H]spiroperidol binding against Dopamine receptor D2 at 10e-5 M
D(2) dopamine receptor (Bos taurus), sequence (P20288 whole entry): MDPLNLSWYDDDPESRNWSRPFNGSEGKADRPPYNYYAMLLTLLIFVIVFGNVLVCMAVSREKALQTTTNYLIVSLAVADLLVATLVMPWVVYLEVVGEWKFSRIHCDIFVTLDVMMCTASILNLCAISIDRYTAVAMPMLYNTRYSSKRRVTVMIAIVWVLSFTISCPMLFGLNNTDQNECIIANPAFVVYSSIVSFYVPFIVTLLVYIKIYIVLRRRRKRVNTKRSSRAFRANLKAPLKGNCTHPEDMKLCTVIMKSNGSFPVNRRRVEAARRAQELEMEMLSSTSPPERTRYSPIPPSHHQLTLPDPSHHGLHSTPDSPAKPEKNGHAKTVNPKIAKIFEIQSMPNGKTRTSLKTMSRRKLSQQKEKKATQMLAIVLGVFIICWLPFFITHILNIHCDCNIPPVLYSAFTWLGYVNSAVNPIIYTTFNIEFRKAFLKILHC

D(2) dopamine receptor = D(2) dopamine receptor (Bos taurus, UniProt P20288); test: Compound was tested for inhibition of [3H]spiroperidol binding against Dopamine receptor D2
D(2) dopamine receptor, sequence (P20288 whole entry): as above
In short: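 Washed bovine anterior pituitary membranes (500 μg protein) incubated 20 min at 37 °C with 0.2–0.3 nM [3H]spiroperidol in Tris-HCl pH 7.4, MgSO4, 2 mM EDTA, 0.1% ascorbate.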

[3] = biological target: D(2) dopamine receptor (Bos taurus) (UniProt P20288); test: Compound was tested for inhibition of [3H]spiroperidol binding against Dopamine receptor D2 at 10e-5 M; IA= Inactive
D(1A) dopamine receptor [4] = biological target: T1, D(1A) dopamine receptor; test: Compound was tested for binding affinity against dDopamine receptor D1 using [3H]fenoldopam as a radioligand

T1 sequence (P18901 whole entry): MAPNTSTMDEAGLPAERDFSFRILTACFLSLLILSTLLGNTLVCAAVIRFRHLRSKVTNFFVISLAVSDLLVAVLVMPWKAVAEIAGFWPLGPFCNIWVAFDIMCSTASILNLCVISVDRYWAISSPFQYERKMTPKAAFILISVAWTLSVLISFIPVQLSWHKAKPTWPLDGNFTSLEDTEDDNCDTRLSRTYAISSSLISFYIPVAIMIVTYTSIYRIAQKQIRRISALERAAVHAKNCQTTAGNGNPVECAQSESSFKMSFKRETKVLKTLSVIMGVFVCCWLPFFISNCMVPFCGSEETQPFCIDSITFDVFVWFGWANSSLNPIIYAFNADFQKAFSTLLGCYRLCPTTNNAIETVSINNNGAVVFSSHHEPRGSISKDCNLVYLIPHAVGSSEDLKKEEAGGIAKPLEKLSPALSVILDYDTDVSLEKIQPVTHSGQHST

| Structure (SMILES) | Ki (D(1A) dopamine receptor [1]) | inhibition [2] | Ki (D(2) dopamine receptor) | inhibition [3] | Ki (D(1A) dopamine receptor [4]) |
| --- | --- | --- | --- | --- | --- |
| NCC1c2ccccc2-c2c1ccc(O)c2O (stereo unspecified) | 380 nM | 20% |  |  |  |
| NCC1c2cc(O)ccc2-c2c1ccc(O)c2O (stereo unspecified) | 43 nM |  | 5740 nM |  |  |
| Oc1c(O)c(-c2ccccc2)c2c(c1Cl)CCNCC2 | 700 nM | 27% |  |  |  |
| Oc1cc2c(c(-c3ccccc3)c1O)CCNCC2 | 1790 nM |  |  | < 20% |  |
| NCCc1ccc(O)c(O)c1-c1ccccc1 | 1500 nM |  |  | < 20% |  |
| CCCN(CCC)CCc1ccc(O)c(O)c1-c1ccccc1 | 1940 nM | 29% |  |  |  |
| Oc1cc2c(cc1O)CCNCC2 |  |  |  |  | 970 nM |
| CCCN(CCC)CCc1ccc(O)c(O)c1-c1ccc(O)cc1 | 1740 nM |  | 1800 nM |  |  |
| Oc1ccc(-c2c(O)c(O)c(Cl)c3c2CCNCC3)cc1 | 1630 nM |  |  | < 20% |  |
| Oc1ccc(-c2c(O)c(O)cc3c2CCNCC3)cc1 | > 3000 nM |  |  | < 20% |  |
| NCCc1ccc(O)c(O)c1-c1ccc(O)cc1 | 1650 nM |  |  | < 20% |  |
